Laboratory results from ChEMBL document CHEMBL1139324, “Chemical modification and biological evaluation of new semisynthetic derivatives of 28,29-Didehydronystatin A1 (S44HP), a genetically engineered antifungal polyene macrolide antibiotic” (J Med Chem, 2009).
In brackets after ≈: the same amount, converted by molar mass.

How the values were obtained:
Candida albicans [1] = assay: Antifungal activity against Candida albicans ATCC 14053 after 48 hrs by broth microdilution method; type: functional; conditions: ATCC 14053, 48 h
Summary of the method: (§1)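 Yeast susceptibility by broth microdilution per NCCLS M27-A in 96-well plates. MIC is the lowest concentration inhibiting growth. Where repeat runs fully coincided, a single value is reported.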

Vanrija humicola = assay: Antifungal activity against Cryptococcus humicolus ATCC 9949 after 48 hrs by broth microdilution method; type: functional; conditions: ATCC 9949, 48 h; summary of the method: as §1
Aspergillus niger = assay: Antifungal activity against Aspergillus niger ATCC 16404 after 48 hrs by broth microdilution method; type: functional; conditions: ATCC 16404, 48 h
Summary of the method: (§2)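 Susceptibility of filamentous fungi (molds) by broth microdilution per NCCLS M38-A in 96-well microplates. The MIC is read as the lowest inhibitory concentration. It is given as one number when replicate data fully agreed.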

Fusarium oxysporum = assay: Antifungal activity against Fusarium oxysporum VKM F-140 after 48 hrs by broth microdilution method; type: functional; summary of the method: as §2
[2] = Toxicity against human erythrocytes assessed as hemolytic activity at 5 ug/ml; type: cell-based, Erythrocyte; conditions: read-out: Activity
Summary of the method: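 Lysis of erythrocytes in defibrinated human blood was measured under buffered conditions with compound at 5 µg/mL. Percent hemolysis is the mean of blood samples from two donors.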

Candida albicans [3] = assay: Antifungal activity against Candida albicans ATCC 10231after 48 hrs by broth microdilution method; type: functional; conditions: ATCC 10231, 48 h
[4] = Toxicity in Candida albicans ATCC 14053 infected iv dosed (C57BL/6xDBA/2)F1 B6D2F1 mouse; type: organism-based; conditions: in vivo

`C[C@@H]1[C@H](O)[C@@H](C)/C=C/C=C/C=C/C=C/C=C/C=C/C=C/[C@H](O[C@H]2O[C@@H](C)[C@H](O)[C@@H](N)[C@H]2O)C[C@@H]2O[C@](O)(C[C@@H](O)[C@H](O)CC[C@@H](O)C[C@@H](O)C[C@@H](O)CC(=O)O[C@H]1C)C[C@H](O)[C@H]2C(=O)N1CCN(CCO)CC1` showed an MIC (Candida albicans [1]) of 1 µg/mL (≈ 0.965 µM), an MIC (Vanrija humicola) of 2 µg/mL (≈ 1.93 µM) and an MIC (Aspergillus niger) of 2 µg/mL (≈ 1.93 µM). For the same compound, the MIC (Fusarium oxysporum) was 4 µg/mL (≈ 3.86 µM), the hemolysis at 5 ug/ml [2] was 2% and the MIC50 (Candida albicans [3]) was 0.13 µg/mL (≈ 0.125 µM). For the same compound, the MIC90 (Candida albicans [3]) was 0.52 µg/mL (≈ 0.502 µM).
For `C[C@@H]1[C@H](O)[C@@H](C)/C=C/C=C/C=C/C=C/C=C/C=C/C=C/[C@H](O[C@H]2O[C@@H](C)[C@H](O)[C@@H](N)[C@H]2O)C[C@@H]2O[C@](O)(C[C@@H](O)[C@H](O)CC[C@@H](O)C[C@@H](O)C[C@@H](O)CC(=O)O[C@H]1C)C[C@H](O)[C@H]2C(=O)O`, the MIC (Candida albicans [1]) was 1 µg/mL (≈ 1.08 µM), the MIC (Vanrija humicola) was 1 µg/mL (≈ 1.08 µM) and the MIC (Aspergillus niger) was 1 µg/mL (≈ 1.08 µM). The MIC (Fusarium oxysporum) was 4 µg/mL (≈ 4.33 µM), the hemolysis at 5 ug/ml [2] was 41% and the LD50 [4] was 2.2 mg/kg. It also gave an MTD [4] of 0.64 mg/kg, an MIC50 (Candida albicans [3]) of 0.12 µg/mL (≈ 0.13 µM) and an MIC90 (Candida albicans [3]) of 0.4 µg/mL (≈ 0.433 µM).
With `C[C@@H]1[C@H](O)[C@@H](C)/C=C/C=C/C=C/C=C/C=C/C=C/C=C/[C@H](O[C@H]2O[C@@H](C)[C@H](O)[C@@H](N)[C@H]2O)C[C@@H]2O[C@](O)(C[C@@H](O)[C@H](O)CC[C@@H](O)C[C@@H](O)C[C@@H](O)CC(=O)O[C@H]1C)C[C@H](O)[C@H]2C(=O)NCCCN(C)C` the MIC (Candida albicans [1]) was 1 µg/mL (≈ 0.992 µM), the MIC (Vanrija humicola) was 1 µg/mL (≈ 0.992 µM) and the MIC (Aspergillus niger) was 2 µg/mL (≈ 1.98 µM). For the same compound, the MIC (Fusarium oxysporum) was 2 µg/mL (≈ 1.98 µM), the hemolysis at 5 ug/ml [2] was 2% and the LD50 [4] was 16.4 mg/kg. It also gave an MTD [4] of 11.9 mg/kg, an MIC50 (Candida albicans [3]) of 0.08 µg/mL (≈ 0.0793 µM) and an MIC90 (Candida albicans [3]) of 0.3 µg/mL (≈ 0.298 µM).
Compound `C[C@@H]1[C@H](O)[C@@H](C)/C=C/C=C/C=C/C=C/C=C/C=C/C=C/[C@H](O[C@H]2O[C@@H](C)[C@H](O)[C@@H](N(CCCN)CCCN)[C@H]2O)C[C@@H]2O[C@](O)(C[C@@H](O)[C@H](O)CC[C@@H](O)C[C@@H](O)C[C@@H](O)CC(=O)O[C@H]1C)C[C@H](O)[C@H]2C(=O)O` has an MIC (Candida albicans [1]) of 1 µg/mL (≈ 0.963 µM), an MIC (Vanrija humicola) of 1 µg/mL (≈ 0.963 µM) and an MIC (Aspergillus niger) of 1 µg/mL (≈ 0.963 µM). The MIC (Fusarium oxysporum) was 1 µg/mL (≈ 0.963 µM), the hemolysis at 5 ug/ml [2] was 15% and the MIC50 (Candida albicans [3]) was 0.04 µg/mL (≈ 0.0385 µM). The MIC90 (Candida albicans [3]) was 0.13 µg/mL (≈ 0.125 µM).
For `C[C@@H]1[C@H](O)[C@@H](C)/C=C/C=C/C=C/C=C/C=C/C=C/C=C/[C@H](O[C@@H]2O[C@H](C)[C@@H](O)[C@H](N)[C@@H]2O)C[C@@H]2O[C@](O)(C[C@@H](O)C[C@@H](O)[C@H](O)CC[C@@H](O)C[C@@H](O)CC(=O)O[C@H]1C)C[C@H](O)[C@H]2C(=O)O` [AMPHOTERICIN B], the MIC (Candida albicans [1]) was 1 µg/mL (≈ 1.08 µM), the MIC (Vanrija humicola) was 1 µg/mL (≈ 1.08 µM) and the MIC (Aspergillus niger) was 1 µg/mL (≈ 1.08 µM). For the same compound, the MIC (Fusarium oxysporum) was 4 µg/mL (≈ 4.33 µM), the hemolysis at 5 ug/ml [2] was 30% and the LD50 [4] was 2.8 mg/kg. It also gave an MTD [4] of 2.01 mg/kg, an MIC50 (Candida albicans [3]) of 0.11 µg/mL (≈ 0.119 µM) and an MIC90 (Candida albicans [3]) of 0.36 µg/mL (≈ 0.39 µM).
